Bioassay records as filed in PubChem BioAssay.
ASAP1 inh – inhibitors of human ASAP1 ArfGAP activity; Q9ULH1; ASAP1-stimulated ARF1 GTP hydrolysis, GDP FP detection; inhibition, % at 16.5 µM; 360,000 compounds, 0.19% hits; in the data active = inhibition above about 25%
PAFAH1B3 inh – blocks human PAF acetylhydrolase 1B catalytic subunit 3 | 340,000 compounds, 0.28% hits | recombinant PAFAH1B3, FP-rhodamine probe, fluorescence polarization | Q15102 | inhibition, % at 3.39 µM;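 active = inhibition above the screen-wide average of all tested compounds plus 3 SD, cut at about 25% in these data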
ARFGAP1 inhibitor – inhibits rat ARF GTPase activating protein 1; Q62848; Arfgap1-stimulated ARF1 GTP hydrolysis, GDP FP detection; inhibition, % at 16.5 µM; 360,000 compounds, 0.26% hits; AID 651572;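 active = inhibition above a per-plate limit, mean inhibition of low control wells plus 3 SD, cut at about 25% in these data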
Target sequence (Q62848 1-136 limits assumed): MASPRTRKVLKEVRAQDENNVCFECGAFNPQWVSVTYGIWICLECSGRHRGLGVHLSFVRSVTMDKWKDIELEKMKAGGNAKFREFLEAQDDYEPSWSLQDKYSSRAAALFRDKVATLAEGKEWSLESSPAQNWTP
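material = rat Arfgap1 catalytic domain, aa 1-136 | also added = human ARF1(Δ1-17)-GTP substrate | compound dosing = one concentration, 16.5 µM, DMSO 1.26% | times = GTP hydrolysis reaction 2 h at 25 °C | measured by = FP, GDP Alexa 633 tracer displaced from anti-GDP antibody, 620/688 nm | evaluation = percent inhibition of Arfgap1-stimulated GTP hydrolysis | replication = single well per compound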
PAFAH1B2 inh – PAFAH1B2 (human) inhibition; 340,000 compounds, 1.2% hits; inhibition, % at 3.39 µM; recombinant PAFAH1B2, FP-rhodamine activity probe, fluorescence polarization;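 active = inhibition above the mean of all tested compounds plus 3 SD, cut at about 24% in these data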
pPAFAH inh – inhibitors of human plasma PAF acetylhydrolase (pPAFAH). recombinant pPAFAH, FP-rhodamine probe fluorescence polarization. inhibition, % at 3.39 µM. 330,000 compounds, 1.5% hits. AID 463082;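 active = inhibition above the mean inhibition across the screen plus 3 SD, cut at about 25% in these data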;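 also: inhibitors block binding of the rhodamine activity-based probe so polarization drops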
Target sequence (Q13093 whole entry, looked up): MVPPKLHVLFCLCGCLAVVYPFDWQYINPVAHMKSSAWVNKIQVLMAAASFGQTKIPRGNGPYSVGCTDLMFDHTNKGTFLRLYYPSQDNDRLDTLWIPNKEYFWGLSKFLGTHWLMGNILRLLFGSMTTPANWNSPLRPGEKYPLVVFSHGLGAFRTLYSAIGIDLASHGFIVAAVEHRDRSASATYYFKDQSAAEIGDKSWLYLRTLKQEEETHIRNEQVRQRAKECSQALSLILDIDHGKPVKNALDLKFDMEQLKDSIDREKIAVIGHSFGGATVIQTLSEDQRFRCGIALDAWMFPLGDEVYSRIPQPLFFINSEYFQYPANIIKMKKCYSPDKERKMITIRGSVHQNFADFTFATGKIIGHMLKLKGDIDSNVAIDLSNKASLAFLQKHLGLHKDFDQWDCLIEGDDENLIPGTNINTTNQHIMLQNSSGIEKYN
PAFAH2 inh – inhibitors of human PAFAH2; Q99487; recombinant PAFAH2, FP-rhodamine activity probe, fluorescence polarization; inhibition, % at 3.39 µM; 340,000 compounds, 0.99% hits; AID 492956;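 active = inhibition above the mean over all tested compounds plus 3 SD, cut at about 30% in these data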;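 also: inhibitors block probe labeling of enzyme so polarization drops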
Numbers stand for hits; n = inactive; x = no result shown; ! = not active in a repeat. In the library only some 2.8% were active in any assay of this set; here they are far more common.

SMILES	ASAP1 inh	PAFAH1B3 inh	ARFGAP1 inhibitor	PAFAH1B2 inh	pPAFAH inh	PAFAH2 inh
COC(=O)c1ccccc1NC(=O)COC(=O)c1ccc(C)c(NC(=O)c2ccco2)c1	n	n	n	n	n	n
CC(C)c1ccc(OCCCN2CCCC2)cc1	n	n	n	n	n	n
Cc1cc(Br)cc(Br)c1OCC(=O)NNC(=O)CCC(=O)NCc1ccccc1	n	n	n	n	x	n
N#Cc1ccccc1NC(=O)CSc1nnc(-c2ccc(F)cc2)n1-c1ccccc1	n	n	n	25.7	x	n
Cc1ccc2[nH]c3nc(N/N=C/c4cccc(O)c4)nnc3c2c1	n	n	n	n	n	n
CC1(C)CC(=O)c2sc(NS(=O)(=O)c3ccc(Br)cc3)nc2C1	n	n	n	27	n	n
Cc1c(Cc2ccccc2)sc(N)c1C(N)=O	x	x	x	x	28.1	x
COc1ccc(C(=O)NCCN2CCC(n3c(=O)[nH]c4ccccc43)CC2)cc1F	n	x	n	x	x	x
Cc1ccc(S(=O)(=O)CCC(=O)OCCOc2ccc(Br)cc2)cc1	n	x	n	x	x	x
Cc1cccc(N2C(S)=C(C#N)C(=O)NC2c2ccco2)c1 (stereo unspecified)	n	n	n	n	n	n
C=C1CCC[C@]2(C)C[C@H]3OC(=O)C(CN4CCCCC4CO)[C@H]3CC12 (stereo partly specified)	n	n	n	36	n	44
O=C1NC(CCc2ccccc2)C(=O)N1CCOc1cccc(Br)c1 (stereo unspecified)	n	n	n	26	n	n
COc1ccc2oc3cc(Cl)ccc3c(=O)c2c1	n	x	n	x	x	x
C[C@H](O)[C@@H]1C(=O)N2CCc3c([nH]c4ccccc34)[C@@H]2C[C@@H]1N(C)C(=O)OCc1ccccc1	n	x	n	x	x	x
Cc1cc(C)n(-c2ccc([N+](=O)[O-])cc2-c2nn[nH]n2)n1	n	n	n	n	n	n
CC1(C)CC(NC(=O)c2cccc(S(=O)(=O)Nc3cccc(Cl)c3)c2)CC(C)(C)N1	n	n	n	n	26.8	n
Cc1cc(C)c(C(=O)OCC(=O)NCc2cccs2)c(C)c1	n	n	n	n	n	n
O=C(COC(=O)CCc1c[nH]c2ccccc12)Nc1ccc([N+](=O)[O-])cc1	n	n	n	n	n	n
CC(=O)N1c2ccccc2Oc2cc3ccccc3cc21	n	n	n	n	n	n
Cc1cccc(N=Nc2ccc(O)c3ncccc23)c1	n	n	n	n	50.9	n
CCN(CC(=O)Nc1cccc(S(=O)(=O)N(C)c2ccccc2)c1)Cc1cccs1	n	n	n	n	n	n
O=S(=O)(CCN1CCCCC1)CCS(=O)(=O)CCN1CCCCC1	n	n	n	n	x	n
CCOC(=O)C1=NOC2COC3(CCN(c4ncccn4)CC3)OCC12 (stereo unspecified)	n	n	n	n	n	n
Cc1c(NC(=O)/C(C#N)=C/c2ccc(-c3ccccc3Cl)o2)c(=O)n(-c2ccccc2)n1C	n	n	n	n	27	n
Cc1ccc(C(=O)CSc2nn3c(=O)c(C(C)(C)C)nnc3s2)cc1	n	n	n	n	n	n
SMILES	ASAP1 inh	PAFAH1B3 inh	ARFGAP1 inhibitor	PAFAH1B2 inh	pPAFAH inh	PAFAH2 inh
O=C(CC[C@H]1O[C@@H](n2cnc3c(NC(=O)c4ccccc4)ncnc32)[C@H](O)[C@@H]1O)N[C@@H](CO)Cc1c[nH]c2ccccc12	n	x	n	x	x	x
Cc1ccc(S(=O)(=O)n2nc(-c3cccnc3)nc2N)cc1	n	n	n	33	n	n
Cc1cc(C)c(OCC(=O)OCC(=O)NCC2CCCCC2)c(C)c1	n	n	n	n	31	n
O=C(NNC(=O)c1ccccc1O)c1ccc(-c2ccc([N+](=O)[O-])cc2)o1	n	n	n	n	32	39
OCCN1CCN(c2ncnc3c2ncn3[C@H]2CN(Cc3ccc4c(c3)OCO4)C[C@@H](CO)O2)CC1	n	x	n	x	x	x
O=S(=O)(Nc1cccc(-c2cn3ccsc3n2)c1)c1ccc(F)cc1	n	n	n	n	32	n
Cc1ccc(S(=O)(=O)NC(CC(C)C)C(=O)Nc2ccncc2)cc1 (stereo unspecified)	n	n	n	25	n	n
Cc1ccc2nc(C(C)(C)C)c(Cc3ccccc3C(F)(F)F)n2c1	n	x	n	x	x	x
Cc1ccnc(NC(=O)COc2c(C)cc(C)cc2[N+](=O)[O-])c1	n	n	n	n	n	n
N#CC1=C(S)N(c2ccccc2)C(c2ccc(-c3cccc(Cl)c3)o2)NC1=O (stereo unspecified)	n	n	n	n	28	n
COc1cc(/C=C/C(=O)OCC(=O)Nc2ccccc2Cl)cc(OC)c1OC	n	n	n	n	n	n
COc1ccc2nc(C)cc(Sc3nc4ccccc4s3)c2c1	n	n	n	n	n	n
O=c1cc(CO)occ1OCc1ccccc1	n	n	n	n	n	n
O=C(CCCN1C(=O)/C(=C/c2ccccc2Cl)SC1=S)NNC(=O)c1ccccc1	n	n	n	n	32	n
O=C(c1ccc(S(=O)(=O)Cc2ccccc2Cl)c([N+](=O)[O-])c1)N1CCOCC1	n	n	n	n	n	n
Cc1ccc(NC2C(=O)NC(=O)NC2=O)cc1	32	n	n	n	x	n
CCOC(=O)c1cc(C)sc1NC(=O)CN1CCN(C(=O)C2CCCO2)CC1 (stereo unspecified)	n	n	n	n	27	n
Cc1c(Cl)ccc2c1NC(=O)C21NC(CCC(N)=O)[C@H]2C(=O)N(c3ccc(Cl)cc3)C(=O)[C@H]21 (stereo partly specified)	n	n	n	n	24.9	n
Cc1c(NC(=O)CCSc2ccc(Cl)cc2)c(=O)n(-c2ccccc2)n1C	n	n	n	32	n	n
COc1cccc(CN2CC(C(=O)N3CCCCCC3)CCC2=O)c1 (stereo unspecified)	n	n	n	n	n	n
Cc1ccc(C(=O)CN2C(=O)C(=O)N(Cc3ccccc3)C2=O)cc1	n	n	n	26	n	n
CC(NC(=O)C12CC3CC(C)(CC(C)(C3)C1)C2)c1ccncc1 (stereo unspecified)	n	n	n	25	n	n
CC1(C(=O)NS(=O)(=O)c2ccccc2Cl)CCN1C(=O)Cc1cccs1 (stereo unspecified)	n	x	n	x	x	x
O=C(CN1C(=O)NC2(CCCC2)C1=O)N1CCN(c2ccccc2O)CC1	n	n	n	n	n	n
